# Screening data deposited in PubChem by several laboratories.
# The list is not random: actives were taken first. Their share in the collection is about 2.5%.
# TAG inh – inhibitors of triacylglycerol accumulation. H9c2 cells, Nile Red lipid (TAG) fluorescence; cells loaded with 200 µM oleic acid. inhibition, % at 12.5 µM. 230,000 compounds, 0.66% hits;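 active = pattern-corrected inhibition of lipid staining of at least 50% with the nuclear-stain viability signal not falling by more than 50%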;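 note: 0% = DMSO wells and 100% = triacsin C control wells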
# SR-BI HDL uptake – inhibitors of mouse SR-BI mediated HDL lipid uptake; 320,000 compounds, 0.96% hits; Q61009; inhibition, % at 12.5 µM; ldlA[mSR-BI] CHO cells, DiI-HDL uptake fluorescence, 3 h;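 active = mean replicate inhibition of at least 70% and a set share of replicates each scoring 70 or more; inconclusive = meets just one of the two criteria; inactive = fails both criteria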;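 note: 0% = median of neutral control wells and 100% = median of positive control wells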
# Target sequence (Q61009 whole entry, looked up): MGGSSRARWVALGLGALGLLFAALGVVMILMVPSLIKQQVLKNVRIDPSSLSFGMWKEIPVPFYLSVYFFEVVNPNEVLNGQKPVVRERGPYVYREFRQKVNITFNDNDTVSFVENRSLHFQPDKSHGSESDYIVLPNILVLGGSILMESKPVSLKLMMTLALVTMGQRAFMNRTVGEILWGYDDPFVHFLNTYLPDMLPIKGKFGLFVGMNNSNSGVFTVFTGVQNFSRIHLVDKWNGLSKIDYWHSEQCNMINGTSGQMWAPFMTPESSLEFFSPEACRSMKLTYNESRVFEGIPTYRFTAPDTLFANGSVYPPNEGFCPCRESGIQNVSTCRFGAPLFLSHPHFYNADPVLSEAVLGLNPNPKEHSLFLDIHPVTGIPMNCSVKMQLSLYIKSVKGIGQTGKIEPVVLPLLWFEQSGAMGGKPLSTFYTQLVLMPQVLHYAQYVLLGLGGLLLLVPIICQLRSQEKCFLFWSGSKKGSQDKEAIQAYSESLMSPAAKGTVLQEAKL
# SMARCA2 act – increases SMARCA2 function in MMTV reporter cells; MG213 cells, MMTV-luciferase reporter, dexamethasone, overnight; activation, % at 9.1 µM; 370,000 compounds, 1% hits; in the data active = activation above about 7.8%;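 note: 0% = vehicle wells and 100% = reference activator wells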
# Vif inh – inhibitors of HIV Vif; HEK293T cells, Vif self-association by quenched fluorescence, imaging, 24 h; inhibition, % at 7.49 µM; 340,000 compounds, 0.35% hits; AID 602346; in the data active = inhibition above about 50%, passing the limit was not always enough; inconclusive = no clear call, values can overlap the other calls; inactive = below about 31%
# SR-BI DiI-HDL act – activators of SR-BI mediated HDL lipid uptake; CHO ldlA[mSR-BI] cells, DiI-HDL uptake fluorescence, 3 h; 100 = double the neutral-control signal; activation, % at 12.5 µM; 320,000 compounds, 0.096% hits; AID 504775;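 active = mean replicate activation of at least 60% and every replicate at or above 60%; inconclusive = mean or all-replicate condition met, but not both; inactive = mean below 60% and not all replicates reaching 60%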;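 note: 0% = median plate neutral-control signal and 100% = twice that signal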
#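 Test system: SR-BI-overexpressing, LDLR-lacking CHO cells; Also added: labelled HDL, 10 µg/mL; Measured by: bottom-read cell fluorescence after medium removal, ex 550/em 595 nm; Timing: 3 h uptake period with compound, 37 °C; Buffer or medium: F12, 0.5% BSA, 25 mM HEPES; Doses: single compound concentration, delivered by pin transfer.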
# SMARCA2 act conf – confirmation of SMARCA2 (BRM) function activators. shares compounds with SMARCA2 act. MG213 cells, MMTV-luciferase with dexamethasone, luminescence, overnight; MG213 cells expressing E1A, Rb sequestered; DMSO wells 0%, reference activator 100%. activation, % at 9.1 µM. 3,500 compounds, 30% hits. AID 652260;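 active = activation above its plate's cutoff, the mean activation of tested wells plus 3 SD, cut at about 7.9% in these data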
# VP16 Luc act – GAL4-VP16 reporter activation counter-screen; shares compounds with SMARCA2 act; HEK293 GAL4-VP16 pG5luc reporter, luciferase luminescence; scaled: DMSO wells 0%, SAHA wells 100%; activation, % at 9.1 µM; 3,500 compounds, 41% hits;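 active = activation above the solvent-only control well mean plus 3 SD, averaged across control plates, cut at about 5.2% in these data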
# The depositor's hits bear a star; ? = inconclusive; / = no result shown.
SMILES,TAG inh,SR-BI HDL uptake,SMARCA2 act,Vif inh,SR-BI DiI-HDL act,SMARCA2 act conf,VP16 Luc act
O=C(Nc1nc2ncccn2c1-c1ccc(F)cc1)C1CC1,/,/,8.7*,/,/,-2.3,0.0
Nc1c(C(=O)OCC2CCCO2)c2nc3ccccc3nc2n1-c1ccc2c(c1)OCCO2 (stereo not given),/,/,-1.5,/,/,/,/
O=C(Cn1sc2ccccc2c1=O)Nc1ccc(F)cc1,38.3,/,9.2*,-10.4,/,10.7*,-0.4
COc1ccc(CNC(=O)C(C)Sc2nc3ccccc3c(=O)n2CCCN2CCOCC2)cc1 (stereo not given),9.3,-30.4,11.0*,1.8,30.4,-2.0,-0.6
CCCc1cc2c(=O)c(-c3ccccn3)c(C)oc2cc1O,/,-6.3,-4.6,5.8,6.3,/,/
O=C(CCCc1ccccc1)Nc1cccc(C(=O)O)c1,-5.4,-10.7,8.2*,2.8,10.7,9.1*,14.2*
CS(=O)(=O)N1CCC(C(=O)NCc2ccc3c(c2)OCO3)CC1,4.9,-28.8,0.7,0.1,28.8,/,/
CC(=O)N(c1nc2ccccc2s1)N1C(=O)c2ccccc2C1=O,/,/,-3.0,/,/,/,/
Cc1ccc(NC(=O)C2CC(=O)N(C(C)C)C2)cc1Cl (stereo not given),-1.9,4.4,8.3*,9.1,-4.4,0.8,0.1
CC1CCN(C(=S)NC(=O)c2cccc([N+](=O)[O-])c2)CC1,-8.6,-3.9,8.6*,-8.3,3.9,-1.4,0.4
O=Cc1ccc(OCc2ccc3ccccc3c2)cc1,0.1,-17.9,8.2*,2.1,17.9,4.9,6.1*
CC(=O)OCc1ccccc1Sc1ccccc1C(=O)NCc1ccccc1,-3.6,17.8,10.4*,-2.6,-17.8,1.3,0.5
NC(=O)C12NC(Cc3ccccc31)c1ccccc12 (stereo not given),/,/,-2.0,/,/,/,/
O=C(/C=C/Nc1ccc(Br)cc1F)c1ccccc1,/,-7.7,3.4,-2.9,7.7,/,/
Cc1ccccc1CSc1n[nH]c(NS(=O)(=O)c2ccccc2)n1,-1.1,-5.8,8.0*,-11.9,5.8,-6.1,0.5
COc1ccc(CCNc2cc(N3CCN(C(=O)c4ccccc4F)CC3)ccc2[N+](=O)[O-])cc1OC,/,/,-0.2,-18.5,/,/,/
CCc1cc(=O)oc2cc(OCC(=O)NCCCN3CCOCC3)c(Cl)cc12,/,-2.0,8.4*,14.3,2.0,-0.9,-0.6
CCCC1=C(C(=O)OCC)C(c2ccco2)C(C#N)=C(N)O1 (stereo not given),17.8,-6.7,0.2,18.2,6.7,/,/
Cc1ccc(Cc2cnc(NC(=O)C3CCCO3)s2)cc1 (stereo not given),/,-18.2,8.8*,-6.7,18.2,10.5*,7.9*
O=C(/C=C/c1cccc([N+](=O)[O-])c1)c1ccc([N+](=O)[O-])o1,81.0,33.4,1.0,?,-33.4,/,/
Cc1ccc(OCC(=O)NNC(=O)CSc2ncnc3sc(C)c(C)c23)cc1,-14.3,-11.5,1.3,-3.3,11.5,/,/
COc1ccc(Nc2nc(N3CCCCC3)c3ccccc3n2)cc1,-9.0,1.0,-2.0,/,-1.0,/,/
O=C(Nc1cccc(-c2cnc3ccccc3n2)c1)c1ccccc1,/,13.9,-1.8,-1.1,-13.9,/,/
CSc1nc(C)cc(SCC(=O)Nc2ccc(Cl)cc2Cl)n1,-19.9,35.5,8.0*,-7.5,-35.5,-0.2,0.3
CC(C)[C@H](NC(=O)c1cccs1)C(=O)N1CCC[C@H]1C(=O)NCc1ccccc1,/,/,2.0,/,/,/,/
SMILES,TAG inh,SR-BI HDL uptake,SMARCA2 act,Vif inh,SR-BI DiI-HDL act,SMARCA2 act conf,VP16 Luc act
O=C(Nc1ccc2nc(-c3cccs3)[nH]c2c1)c1cccs1,42.2,16.1,5.0,-6.6,-16.1,/,/
COCCNC(=O)/C(C#N)=C/C=C/c1ccccc1[N+](=O)[O-],19.9,-4.6,12.2*,18.0,4.6,17.9*,0.5
CC(=O)NCCc1cc2ccc(C)c(C)c2[nH]c1=O,-12.0,-12.6,8.3*,7.2,12.6,-1.3,0.7
COc1ccc(OC)c(NC(=O)c2ccc(OC3CSC3)cc2)c1,-7.5,41.7,5.9,-2.7,-41.7,/,/
Cc1noc(C)c1C(=O)NCCc1ccccc1,-3.1,7.8,9.7*,0.7,-7.8,-1.6,-0.5
Cc1cc(NC(=O)CSc2nnnn2-c2cc(Cl)ccc2C)no1,/,/,8.1*,-9.8,/,-2.8,0.6
Cc1nc(NC(=O)/C=C/c2ccco2)sc1C,/,7.6,10.4*,-3.4,-7.6,7.1,7.6*
Cc1cc(C)cc(Cn2ncc(Cl)c(Cl)c2=O)c1,/,/,4.9,/,/,/,/
Cc1cccc(NC(=O)CCc2ccccc2)c1,-11.4,24.7,9.2*,-4.6,-24.7,4.5,2.3
O=Cc1c(-c2ccc(F)cc2)nc2ccccn12,2.5,-9.3,-3.1,-0.9,9.3,/,/
CCN(CC)CCCNc1nc2ccccc2c2nc(-c3ccncc3)nn12,/,9.9,22.8*,-14.4,-9.9,35.2*,0.4
Cc1ocnc1C(=O)Nc1ccc(Cl)cc1,/,-27.4,9.3*,-4.0,27.4,6.2,4.9
COc1cccc(N=c2oc3ccc(OC)cc3cc2-c2nc3ccccc3[nH]2)c1,13.6,26.2,8.3*,5.2,-26.2,3.6,12.1*
CCOC(=O)/C(=C\Nc1cccc(OCc2ccccc2)c1)NC(=O)c1ccccc1,/,/,-0.8,/,/,/,/
O=C(COc1ccccc1)NCCSc1ccccc1,-14.4,5.2,9.4*,-0.7,-5.2,10.1*,7.7*
CC(C)Oc1ccc(CNC(=S)N/N=C/c2ccc([N+](=O)[O-])cc2)cc1,/,2.5,10.2*,1.5,-2.5,-0.7,4.1
CC(=O)C1C(=O)C=C(c2cccs2)CC1c1ccccc1 (stereo not given),/,-5.3,0.5,1.4,5.3,/,/
C[C@@H]1COc2cc(N3CCCC3)ccc2S(=O)(=O)N1,/,/,-0.1,/,/,/,/
CCOC(=O)[C@]12CCCC3=C1N(CCC3)C(=O)[C@@H](CC(=O)NCCCOC)C2,/,/,1.2,/,/,/,/
COc1ccc(S[C@]2(C(=O)NCCc3ccccc3)CC(=O)N[C@@H]2c2ccc(OC)cc2)cc1,/,/,-5.0,/,/,/,/
O=C1NC(=Nc2cccnc2)S/C1=C/c1ccc(F)cc1,1.1,/,8.4*,-5.7,/,5.1,0.6
O=C(NCc1ccccc1)[C@H]1CCCN1C(=O)[C@H]1CCCN1C(=O)c1ccc(F)cc1,/,/,-1.5,/,/,/,/
O=C(Nc1ccc(N2CCOCC2)cc1)c1ccc([N+](=O)[O-])o1,/,-10.6,14.5*,-9.4,10.6,18.1*,7.3*
O=C(C1CCCN1S(=O)(=O)c1ccccc1[N+](=O)[O-])N1CCN(c2ccccc2)CC1 (stereo not given),/,/,-4.8,/,/,/,/
